The record followed here is ChEMBL document CHEMBL1155436, “Phantasmidine: an epibatidine congener from the ecuadorian poison frog Epipedobates anthonyi” (J Nat Prod, 2010).

Calls of active or inactive are those of the source. No cut-off for these calls is given here.

The nature of test [1]: Selectivity of beta4 nAChR over beta2 nAChR.
Test [2] deals with T1, Neuronal acetylcholine receptor; alpha3/beta4 (Rattus norvegicus) (UniProt P04757+P12392). The test can be described thus: Agonist activity at rat alpha3beta4 nAChR expressed in HEK cells assessed as membrane depolarization after 1 hr by HPLC based fluorescence assay. Conditions: HEK293. The test is classed as functional, cell-based. Put shortly:
(§1)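 Membrane potential assay in G418-selected KXR3β4R2, KXR4β4R1 or KXR4β2R2 lines on poly-D-lysine plates (DMEM, 10% FBS, near confluence). Cells washed in HBSS/HEPES pH 7.4 and loaded with no-wash dye 1 h dark at room temperature. Fractions reconstituted in HBSS/HEPES, added after 15 s basal, read 105 s. Nicotine (300 µM added solution) and KCl (160 mM) follow. Peak response normalised to KCl maximum after basal subtraction.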

In test [3] the target is T2, Neuronal acetylcholine receptor; alpha3/beta4 (Homo sapiens) (UniProt P30926+P32297). Nature of the test: Agonist activity at human alpha3beta4 nAChR in human IMR32 cells assessed as membrane depolarization after 1 hr by HPLC based fluorescence assay. It is filed as functional, cell-based. Conditions: IMR-32. The gist of the method: (§2)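 Membrane potential dye assay in native SH-SY5Y, IMR-32 or TE-671 cells. Cells grown near confluence on poly-D-lysine plates in DMEM with 10% FBS, washed in HBSS/20 mM HEPES pH 7.4, then loaded with dye 1 h in dark at room temperature. Ex 530/em 565 nm. Sequence: 15 s basal, HPLC fraction 105 s, 300 µM nicotine (added solution), 160 mM KCl (added solution). Response = basal-subtracted peak ÷ KCl maximum.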

In test [4] the target is T2, Neuronal acetylcholine receptor; alpha3/beta4 (Homo sapiens). Nature of the test: Agonist activity at human alpha3beta4 nAChR in human SH-SY5Y cells assessed as membrane depolarization after 1 hr by HPLC based fluorescence assay. It is filed as functional, cell-based. The gist of the method:
as §2

In test [5] the target is T1, Neuronal acetylcholine receptor; alpha3/beta4 (Rattus norvegicus). The test can be described thus: Agonist activity at rat alpha3beta4 nAChR expressed in HEK cells assessed as elevation of intracellular calcium after 1 hr by HPLC based fluorescence assay. Conditions: HEK293. The test is classed as functional, cell-based.
The target in test [6] is Neuronal acetylcholine receptor; alpha4/beta2 (Rattus norvegicus) (UniProt P09483+P12390). The test can be described thus: Agonist activity at rat alpha4beta2 nAChR expressed in HEK cells assessed as membrane depolarization after 1 hr by HPLC based fluorescence assay. The test is classed as functional, cell-based. Conditions: HEK293. The gist of the method: as §1
The target in test [7] is Neuronal acetylcholine receptor; alpha4/beta4 (Rattus norvegicus) (UniProt P09483+P12392). The test can be described thus: Agonist activity at rat alpha4beta4 nAChR expressed in HEK cells assessed as membrane depolarization after 1 hr by HPLC based fluorescence assay. The test is classed as functional, cell-based. Conditions: HEK293. Put shortly:
as §1

Test [8] concerns the target Acetylcholine receptor; alpha1/beta1/delta/gamma (Homo sapiens) (UniProt P02708+P07510+P11230+Q07001). Nature of the test: Agonist activity at human alpha-1-beta-1-gamma-delta nAChR expressed in human TE671 cells assessed as membrane depolarization after 1 hr by HPLC based fluorescence assay. Conditions: TE-671. It is filed as functional, cell-based. Put shortly: as §2

Test [9] concerns the target Neuronal acetylcholine receptor; alpha4/beta2 (Homo sapiens) (UniProt P17787+P43681). Nature of the test: Agonist activity at human alpha4beta2 nAChR expressed in human K177 cells assessed as membrane depolarization after 1 hr by HPLC based fluorescence assay. It is filed as functional, cell-based.

`c1cncc([C@H]2C[C@@H]3CC[C@H]2N3)c1` came in with a fold change (FC) in test [1] of 3.
Turning to `O=C1NC[C@@]2(CN3CCC2CC3)O1`, the fold change (FC) in test [1] is more than 20.
For the molecule `Clc1ccc(C2CC3CCC2N3)cn1` (stereo not given), the result in test [2], in test [3], in test [4] and in test [5] was Active.
In the case of `Clc1ccc2c(n1)O[C@@]13CC[C@@H]1NC[C@@H]23`, the outcome in [2], in [3], in [4], in [5] and in test [7] was Active. Moreover, the result in test [6], in [8] and in test [9] was inactive.
In the case of `Clc1ccc(C2=CCC[C@@H]3CC[C@H]2N3)cn1`, in test [1], the fold change (FC) stood at 3.
